Among the data in ChEMBL document CHEMBL3352345, “Design, synthesis and biological evaluation of novel thieno[3,2-d]pyrimidine derivatives containing diaryl urea moiety as potent antitumor agents” (Eur J Med Chem, 2014) are IC50 values, retold here.

Holding throughout (type): functional, cell-based
For one assay, the system named is HT-29. The assay is described as follows: Cytotoxicity against human HT-29 cells after 72 hrs by MTT assay. The settings on record: HT-29, 72 h. The method in brief: (§1)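 Cells suspended in MEM medium, plated and incubated 24 h at 37 °C in 5% CO₂, then exposed to compounds at indicated final concentrations for 72 h. IC₅₀ from averages of three determinations, relative to DMSO vehicle control.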

In the next assay the test system is MDA-MB-231. In words: Cytotoxicity against human MDA-MB-231 cells after 72 hrs by MTT assay. The settings on record: MDA-MB-231, 72 h. The method in brief: as §1
Assay [1] is described as follows: Cytotoxicity against human MKN45 cells after 72 hrs by MTT assay. To be noted: MKN-45, 72 h. In a few lines:
as §1

A short description of assay [2]: Cytotoxicity against human H460 cells after 72 hrs by MTT assay. The settings on record: NCI-H460, 72 h. In a few lines: as §1

Turning to `CCN(CC)CCNc1nc(-c2ccc(NC(=O)Nc3ccc(Cl)cc3Cl)cc2)nc2c(Cl)c(Cl)sc12`, the IC50 amounted to 1140 nM with HT-29, 1920 nM with MDA-MB-231, 1770 nM in assay [1] and 1300 nM in assay [2].
On to `CN(C)CCCNc1nc(-c2ccc(NC(=O)Nc3ccccc3F)cc2)nc2ccsc12`, for which the IC50 worked out at 470 nM with HT-29, 660 nM with MDA-MB-231, 730 nM in assay [1] and 530 nM in assay [2].
On to `CCN(CC)CCNc1nc(-c2ccc(NC(=O)Nc3ccc(Cl)cc3)cc2)nc2ccsc12`, for which the IC50 in the assay with HT-29 turned out to be 150 nM; in the assay with MDA-MB-231, 550 nM; in assay [1], 370 nM; in assay [2], 190 nM.
For `CCN(CC)CCCNc1nc(-c2ccc(NC(=O)Nc3ccccc3)cc2)nc2ccsc12` the same measures were 730 nM, 1230 nM, 980 nM and 680 nM.
As to `CCN(CC)CCNc1nc(-c2ccc(NC(=O)Nc3ccc(C)cc3)cc2)nc2c(Cl)c(Cl)sc12`, the IC50 amounted to 950 nM in the assay with HT-29, 2010 nM in the assay on MDA-MB-231, 1450 nM in assay [1] and 840 nM in assay [2].
For `CCN(CC)CCCNc1nc(-c2ccc(NC(=O)Nc3ccccc3F)cc2)nc2ccsc12` the same measures were 550 nM, 860 nM, 580 nM and 370 nM.
As for `CN(C)CCNc1nc(-c2ccc(NC(=O)Nc3ccc(F)cc3)cc2)nc2c(Cl)c(Cl)sc12`, the IC50 in the assay on HT-29 was found to be 890 nM; in the assay on MDA-MB-231 it was 1240 nM; in assay [1], 1350 nM; in assay [2], 590 nM.
For `CCN(CC)CCCNc1nc(-c2ccc(NC(=O)Nc3ccc(F)cc3)cc2)nc2ccsc12` the same measures were 340 nM, 530 nM, 470 nM and 290 nM.
As for `CCN(CC)CCNc1nc(-c2ccc(NC(=O)Nc3ccc(Cl)cc3)cc2)nc2c(Cl)c(Cl)sc12`, the IC50 with HT-29 came out at 430 nM; with MDA-MB-231, 750 nM; in assay [1], 890 nM; in assay [2], 320 nM.
Consider `CCN(CC)CCCNc1nc(-c2ccc(NC(=O)Nc3ccc(F)cc3)cc2)nc2c(Cl)c(Cl)sc12`, for which the IC50 is 350 nM in the assay with HT-29, 1630 nM in the assay on MDA-MB-231, 1700 nM in assay [1] and 450 nM in assay [2].
For `CCN(CC)CCCNc1nc(-c2ccc(NC(=O)Nc3ccccc3)cc2)nc2c(Cl)c(Cl)sc12` the same measures were 820 nM, 1780 nM, 1640 nM and 850 nM.
Turning to `CN(C)CCNc1nc(-c2ccc(NC(=O)Nc3ccc(F)cc3)cc2)nc2ccsc12`, the IC50 with HT-29 turned out to be 350 nM; with MDA-MB-231 it was 540 nM; in assay [1], 330 nM; in assay [2], 390 nM.
Regarding `CCN(CC)CCNc1nc(-c2ccc(NC(=O)Nc3ccc(Cl)cc3Cl)cc2)nc2ccsc12`, the IC50 amounted to 1940 nM in the assay with HT-29, 2480 nM with MDA-MB-231, 1520 nM in assay [1] and 1890 nM in assay [2].
Take `Cc1ccc(NC(=O)Nc2ccc(-c3nc(NCCN(C)C)c4sccc4n3)cc2)cc1`: the IC50 in the assay with HT-29 came out at 2150 nM; in the assay with MDA-MB-231, 2180 nM; in assay [1], 2380 nM; in assay [2], 1880 nM.
As for `CCN(CC)CCNc1nc(-c2ccc(NC(=O)Nc3ccccc3F)cc2)nc2ccsc12`, the IC50 turned out to be 610 nM in the assay on HT-29, 580 nM in the assay with MDA-MB-231, 1040 nM in assay [1] and 430 nM in assay [2].
Consider `CN(C)CCNc1nc(-c2ccc(NC(=O)Nc3ccc(Cl)cc3)cc2)nc2ccsc12`, for which the IC50 stood at 95 nM with HT-29, 310 nM with MDA-MB-231, 250 nM in assay [1] and 130 nM in assay [2].
Consider `CN(C)CCCNc1nc(-c2ccc(NC(=O)Nc3ccccc3Cl)cc2)nc2ccsc12`, for which the 50% inhibitory concentration (IC50) with HT-29 came out at 390 nM; in the assay on MDA-MB-231 it was 590 nM; in assay [1], 690 nM; in assay [2], 430 nM.
For `CN(C)CCNc1nc(-c2ccc(NC(=O)Nc3ccccc3F)cc2)nc2ccsc12` the same measures were 510 nM, 600 nM, 530 nM and 410 nM.
For the compound `CN(C)CCCNc1nc(-c2ccc(NC(=O)Nc3ccc(F)cc3)cc2)nc2c(Cl)c(Cl)sc12`, the IC50 is 430 nM in the assay with HT-29, 980 nM in the assay with MDA-MB-231, 1120 nM in assay [1] and 650 nM in assay [2].
Take `CCN(CC)CCCNc1nc(-c2ccc(NC(=O)Nc3ccc(Cl)cc3)cc2)nc2c(Cl)c(Cl)sc12`: the IC50 in the assay on HT-29 was 250 nM; with MDA-MB-231, 660 nM; in assay [1] it was 720 nM; in assay [2], 270 nM.
Consider `CN(C)CCNc1nc(-c2ccc(NC(=O)Nc3ccc(Cl)cc3Cl)cc2)nc2c(Cl)c(Cl)sc12`, for which the IC50 with HT-29 was found to be 1280 nM; in the assay on MDA-MB-231 it was 3500 nM; in assay [1], 3460 nM; in assay [2], 1520 nM.
For the compound `CN(C)CCCNc1nc(-c2ccc(NC(=O)Nc3ccccc3Cl)cc2)nc2c(Cl)c(Cl)sc12`, the IC50 stood at 820 nM in the assay on HT-29, 1560 nM in the assay with MDA-MB-231, 1330 nM in assay [1] and 490 nM in assay [2].
In assay [1], `CS(=O)(=O)N1CCN(Cc2cc3nc(-c4cccc5[nH]ncc45)nc(N4CCOCC4)c3s2)CC1` [PICTILISIB] had an IC50 of 600 nM.
In the case of `CCN(CC)CCNc1nc(-c2ccc(NC(=O)Nc3ccccc3Cl)cc2)nc2c(Cl)c(Cl)sc12`, the IC50 in the assay on HT-29 came out at 550 nM; in the assay with MDA-MB-231, 1410 nM; in assay [1] it was 1130 nM; in assay [2], 460 nM.
For `CCN(CC)CCCNc1nc(-c2ccc(NC(=O)Nc3ccccc3Cl)cc2)nc2ccsc12` the same measures were 340 nM, 500 nM, 390 nM and 200 nM.
Regarding `CCN(CC)CCCNc1nc(-c2ccc(NC(=O)Nc3ccc(Cl)cc3Cl)cc2)nc2c(Cl)c(Cl)sc12`, the IC50 came to 1230 nM in the assay with HT-29, 3940 nM with MDA-MB-231, 5720 nM in assay [1] and 1170 nM in assay [2].
For the compound `CN(C)CCNc1nc(-c2ccc(NC(=O)Nc3ccccc3)cc2)nc2ccsc12`, the IC50 in the assay with HT-29 is 620 nM; with MDA-MB-231 it was 1310 nM; in assay [1], 1120 nM; in assay [2], 640 nM.
Take `CN(C)CCNc1nc(-c2ccc(NC(=O)Nc3ccccc3Cl)cc2)nc2ccsc12`: the IC50 in the assay on HT-29 is 310 nM; with MDA-MB-231 it was 550 nM; in assay [1], 850 nM; in assay [2] it was 230 nM.
As to `CCN(CC)CCCNc1nc(-c2ccc(NC(=O)Nc3ccccc3Cl)cc2)nc2c(Cl)c(Cl)sc12`, the IC50 in the assay with HT-29 turned out to be 410 nM; with MDA-MB-231, 970 nM; in assay [1], 1450 nM; in assay [2] it was 330 nM.
For the compound `CN(C)CCNc1nc(-c2ccc(NC(=O)Nc3ccccc3Cl)cc2)nc2c(Cl)c(Cl)sc12`, the IC50 in the assay with HT-29 worked out at 570 nM; in the assay on MDA-MB-231, 1350 nM; in assay [1], 1170 nM; in assay [2], 440 nM.
On to `CN(C)CCNc1nc(-c2ccc(NC(=O)Nc3ccc(Cl)cc3)cc2)nc2c(Cl)c(Cl)sc12`, for which the IC50 with HT-29 was found to be 460 nM; with MDA-MB-231, 870 nM; in assay [1], 910 nM; in assay [2], 300 nM.
